CAL PDZ FP-1: untagged CAL PDZ binding inhibitors, primary screen, biochemical, fluorescence polarization, HTS. Golgi-associated PDZ and coiled-coil motif-containing protein (Homo sapiens), Q9HD26. purified CAL PDZ, TMR-peptide fluorescence polarization, 1 h. inhibition, % at 24.9 µM. 0.92% of 300,000 active;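 active = mean inhibition of at least 30% with at least half of replicates also reaching 30%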
CAL PDZ FP-2: CAL PDZ peptide-binding inhibitors, primary screen, biochemical, fluorescence polarization, Cer-tagged CAL PDZ, HTS; inhibition, % at 20 µM; purified CAL PDZ, TMR-peptide fluorescence polarization, 1 h; 0.02% of 330,000 active; AID 504414, 2011; Golgi-associated PDZ and coiled-coil motif-containing protein (Homo sapiens), Q9HD26;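 active = highest replicate inhibition of at least 40%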
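Read-out basis: mP drop reported as inhibition | Assay system: Tagged CAL PDZ protein CerCALP, purified | Benchmarks: Unlabelled peptide for full inhibition, DMSO wells as neutral | Schedule: 1 h incubation at room temperature before polarization reading | Buffer or medium: Sodium phosphate/NaCl buffer pH 7.4 with TCEP, IgG, Thesit | Doses: Single point, 20 µM | Measured by: Fluorescence polarization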
miR122 inh: miR-122 Renilla sensor signal increase in Huh7, primary screen, miR-122 inhibitor project, cell-based, single point, plate reader; 0.3% of 340,000 active; AID 602342, 2012; activation (reporter increase), % at 12.5 µM; Huh7 miR-122 Renilla luciferase sensor, 48 h; neutral wells = 0, positive control = 100;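 active = mean replicate activation score at least 90 and every replicate individually at or above 90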;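 also: higher luciferase means less miR-122 activity so hits act as miR-122 inhibitors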
ARNT TACC3 PPI: disruptors of ARNT/TACC3 protein interaction, primary screen, biochemical, AlphaScreen, single concentration; 0.66% of 390,000 active; AID 623870, 2012; inhibition, % at 9.99 µM; Transforming acidic coiled-coil-containing protein 3 (Homo sapiens), Q9Y6A5; AlphaScreen His-ARNT PAS-B/GST-TACC3 binding, luminescence; TACC3 fragment carries E629A point mutation;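 active = mean inhibition of replicates at least 50% and at least half of replicates each reaching 50%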
SR-BI HDL uptake: inhibitors of SR-BI mediated HDL lipid uptake, primary screen, ldlA[mSR-BI] cells, fluorescence, single point; inhibition, % at 12.5 µM; ldlA[mSR-BI] CHO cells, DiI-HDL uptake fluorescence, 3 h; Scavenger receptor class B member 1 (Mus musculus), Q61009; 0.96% of 320,000 active;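 active = mean replicate inhibition of at least 70% and a set share of replicates each scoring 70 or more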
Target sequence (Q61009 whole entry, looked up): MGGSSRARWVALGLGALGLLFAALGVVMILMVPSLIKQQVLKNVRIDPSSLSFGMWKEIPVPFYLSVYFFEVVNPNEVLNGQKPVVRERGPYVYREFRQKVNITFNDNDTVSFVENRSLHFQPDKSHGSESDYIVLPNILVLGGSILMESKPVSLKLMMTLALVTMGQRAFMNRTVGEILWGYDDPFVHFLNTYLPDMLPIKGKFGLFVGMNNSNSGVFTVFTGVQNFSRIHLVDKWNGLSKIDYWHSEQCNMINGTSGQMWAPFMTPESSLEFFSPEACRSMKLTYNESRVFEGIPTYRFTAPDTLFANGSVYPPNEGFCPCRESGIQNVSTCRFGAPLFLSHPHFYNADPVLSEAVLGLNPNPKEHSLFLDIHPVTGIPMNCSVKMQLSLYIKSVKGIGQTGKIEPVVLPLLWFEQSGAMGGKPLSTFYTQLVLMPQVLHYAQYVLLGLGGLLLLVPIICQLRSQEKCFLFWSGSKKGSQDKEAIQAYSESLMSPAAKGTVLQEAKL
SR-BI DiI-HDL act: activators of SR-BI mediated DiI-HDL uptake, primary screen, ldlA[mSR-BI] CHO cells, DiI fluorescence; 3 h; 100 = double the neutral-control signal; activation, % at 12.5 µM; 0.096% of 320,000 active; AID 504775, 2011;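 active = mean replicate activation of at least 60% and every replicate at or above 60%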
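Test system: SR-BI-overexpressing, LDLR-lacking CHO cells; Also added: labelled HDL, 10 µg/mL; Measured by: bottom-read cell fluorescence after medium removal, ex 550/em 595 nm; Timing: 3 h uptake period with compound, 37 °C; Buffer or medium: F12, 0.5% BSA, 25 mM HEPES; Doses: single compound concentration, delivered by pin transfer.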
Each line names hits and unclear results; the compound was inactive in the other large screens; [ ] = another dose, or the depositor's remark. Sampled rows, rich in hits. Any-hit rate of the full collection: about 2.1%.

CCC(=O)N1CC[C@H]2[C@@H]1c1cc(-c3ccc(F)cc3)ccc1N(C)[C@H]2CO	none (no result: CAL PDZ FP-1, CAL PDZ FP-2, SR-BI HDL uptake, SR-BI DiI-HDL act)
COc1ccccc1C(=O)Nc1ccc2c(c1)OC[C@H](C)N(C)C[C@H](C)[C@@H](OC)CN(C)C2=O	none (no result: CAL PDZ FP-1, CAL PDZ FP-2, SR-BI HDL uptake, SR-BI DiI-HDL act)
COCCNC(=O)C[C@@H]1CC[C@H]2[C@H](COc3ccc(NC(=O)c4cc(C)on4)cc3C(=O)N2C)O1	none (no result: CAL PDZ FP-1, CAL PDZ FP-2, SR-BI HDL uptake, SR-BI DiI-HDL act)
Cc1ccc(-c2cc(C(=O)N/N=C/c3ccoc3)c3ccccc3n2)cc1	SR-BI HDL uptake inconclusive (no result: SR-BI DiI-HDL act)
COc1ccccc1NC(=O)N[C@@H]1CC[C@H](CC(=O)N[C@@H](C)c2ccccc2)O[C@@H]1CO	none (no result: CAL PDZ FP-1, CAL PDZ FP-2, miR122 inh, SR-BI HDL uptake, SR-BI DiI-HDL act)
CC(C)Sc1nnc(SCC(=O)NCCCN2CCCC2=O)s1	CAL PDZ FP-1 44.1 (no result: miR122 inh)
Cc1ccc(C(=O)Cn2nnc(-c3cccs3)n2)cc1	none (no result: SR-BI HDL uptake, SR-BI DiI-HDL act)
Cn1c(=O)c([N+](=O)[O-])c(NCc2ccccc2)c2ccccc21	none (no result: SR-BI DiI-HDL act)
N/C(CC(=O)Nc1cccc(C(F)(F)F)c1)=N/O	SR-BI DiI-HDL act 89 (no result: CAL PDZ FP-2)
CCOC(=O)c1ccc(S(=O)(=O)N2CCN(S(=O)(=O)CC)CC2)cc1	CAL PDZ FP-1 65
O=C(NCCCN1CCOCC1)c1cccc(S(=O)(=O)Nc2cc(Cl)ccc2Cl)c1	CAL PDZ FP-1 38 (no result: miR122 inh)
CCC(=O)Nc1ccc2c(c1)OC[C@@H](C)N(C(=O)c1cccnc1)C[C@H](C)[C@H](OC)CN(C)C2=O	none (no result: CAL PDZ FP-1, CAL PDZ FP-2, miR122 inh, SR-BI HDL uptake, SR-BI DiI-HDL act)
COc1ccc(NC(=O)Nc2ccc3c(c2)C(=O)N([C@@H](C)CO)C[C@H](C)[C@H](CN(C)S(=O)(=O)c2ccc(F)cc2)OCCCC[C@@H](C)O3)cc1	none (no result: CAL PDZ FP-1, CAL PDZ FP-2, SR-BI HDL uptake, SR-BI DiI-HDL act)
C[C@H]1CN([C@@H](C)CO)C(=O)c2cc(C#Cc3cccnc3)cnc2O[C@@H]1CN(C)Cc1ccncc1	none (no result: CAL PDZ FP-1, CAL PDZ FP-2, SR-BI HDL uptake, SR-BI DiI-HDL act)
Cc1ccc(-c2cnc3c(c2)C(=O)N([C@@H](C)CO)C[C@H](C)[C@H](CN(C)Cc2ccccc2C(=O)O)O3)cc1	none (no result: CAL PDZ FP-1, CAL PDZ FP-2, SR-BI HDL uptake, SR-BI DiI-HDL act)
Cc1cc(NC(=O)c2cncc(Br)c2)ccc1NC(=O)c1cc2ccccc2o1	SR-BI HDL uptake 97
COc1cccc(-c2csc(NC(=O)Nc3ccccc3)n2)c1	SR-BI HDL uptake 77 (no result: miR122 inh)
O=C(NC1=C(Nc2ccc(F)cc2)C(=O)c2ccccc2C1=O)c1ccc(Cl)cc1	CAL PDZ FP-1 70 (no result: miR122 inh)
C/C(=N\Nc1ccc(S(=O)(=O)Nc2ccc(Cl)cc2)cc1[N+](=O)[O-])c1ccc(N2CCOCC2)cc1	miR122 inh 170 (no result: CAL PDZ FP-1)
O=C(CSc1nnc(-c2cccnc2)o1)Nc1ccc(F)cc1	none (no result: CAL PDZ FP-1, CAL PDZ FP-2, ARNT TACC3 PPI, SR-BI HDL uptake, SR-BI DiI-HDL act)
CCN(CC)c1ccc(-n2cc3c(=O)n(C)c(=O)n(C)c3c2)cc1	SR-BI HDL uptake 74
CCCN1C[C@@H](C)[C@@H](OC)CN(C)C(=O)c2ccc(NC(=O)CC)cc2OC[C@@H]1C	none (no result: CAL PDZ FP-1, CAL PDZ FP-2, ARNT TACC3 PPI, SR-BI HDL uptake, SR-BI DiI-HDL act)
COC(=O)c1[nH]c2ccc(C)cc2c1NC(=O)CN1CCc2cc(OC)c(OC)cc2C1	none
O=c1cc(Cl)nc2ccccn12	CAL PDZ FP-1 37.7
Cc1ccccc1S(=O)(=O)NCC[C@H]1CC[C@H](NC(=O)C2CCCCC2)[C@@H](CO)O1	none (no result: CAL PDZ FP-1, CAL PDZ FP-2, miR122 inh, SR-BI HDL uptake, SR-BI DiI-HDL act)
C[C@H]1CN([C@@H](C)CO)C(=O)c2cc(NS(=O)(=O)c3ccc(Cl)cc3)ccc2O[C@@H]1CN(C)C(=O)Nc1ccc(C(F)(F)F)cc1	none (no result: CAL PDZ FP-1, CAL PDZ FP-2, ARNT TACC3 PPI, SR-BI HDL uptake, SR-BI DiI-HDL act)
OCCC1CN(CC#Cc2ccccc2)CCN1C1CCCC1 (stereo not drawn)	CAL PDZ FP-1 91
O=C(C[C@@H]1CC[C@@H](NS(=O)(=O)c2ccc(F)cc2)[C@@H](CO)O1)NC1CCCCC1	none (no result: CAL PDZ FP-1, CAL PDZ FP-2, miR122 inh, SR-BI HDL uptake, SR-BI DiI-HDL act)
COc1ccc(N=Nc2c(C)[nH]c3ccccc23)cc1	SR-BI HDL uptake 88
Cc1cccc(NC2=C(NCCO)C(=O)c3ccccc3C2=O)c1	ARNT TACC3 PPI 39
CCN1C(=O)/C(=C2\C=Cc3ccccc3N2CC)SC1=S	SR-BI HDL uptake 74
COC(=O)c1cccc(NC(=O)Nc2ccccc2OC)c1	SR-BI HDL uptake 81 (no result: miR122 inh)
O=C(NCCc1ccccc1)C1CCN(C2CCN(Cc3ccco3)CC2)CC1	CAL PDZ FP-1 30 (no result: miR122 inh)
NCC1CC2c3ccccc3C1c1ccccc12 (stereo not drawn)	CAL PDZ FP-1 92 (no result: CAL PDZ FP-2)
CCOC(=O)C1CCCN(C(c2ccccn2)c2c(C)[nH]c3ccccc23)C1 (stereo not drawn)	CAL PDZ FP-1 119 (no result: miR122 inh)
CCOc1ccc(NC(=O)CS(=O)CC(=O)NC2CCCc3ccccc32)cc1 (stereo not drawn)	SR-BI HDL uptake 74 (no result: CAL PDZ FP-2)
Cc1cc2nc3c(=O)[nH]c(=S)[nH]c3nc2cc1NC(=O)C(F)(F)F	ARNT TACC3 PPI 70 (no result: miR122 inh)
CC(C)NC(=O)N(C)C[C@@H]1Oc2ccc(N(C)C)cc2CC(=O)N([C@H](C)CO)C[C@H]1C	ARNT TACC3 PPI 48 (no result: CAL PDZ FP-1, CAL PDZ FP-2, SR-BI HDL uptake, SR-BI DiI-HDL act)

High-throughput results: PubChem BioAssay, Broad Institute
